Measurements of several laboratories.
Lines come from different studies, so protocols differ.
Target: SRSF protein kinase 3 (SRPK3, Homo sapiens, UniProt Q9UPE1)

Cc1cnc(NC2CCOCC2)nc1-n1cnc(C(=O)NC(CN)c2cc(F)cc(Cl)c2)c1 (centres unmarked) — remaining activity (enzyme activity; inhibitor; radiometric; 1 µM): 114%
O=C(NS(=O)(=O)c1ccc(NCC2CCOCC2)c([N+](=O)[O-])c1)c1ccc(N2CCN(Cc3ccc(C(F)(F)F)cc3-c3ccc(Cl)cc3)CC2)cc1Oc1cnc2[nH]ccc2c1 — remaining binding (cell-free assay; competition with immobilised ligand; 1 µM): 100%
CC(C)(C)c1nc2c(s1)c1nc(N)ncc1c1ccc(NS(=O)(=O)c3c(F)cccc3F)c(F)c12 — remaining activity (enzyme activity; inhibitor; radiometric; 1 µM): 97%
COc1cc2ncnc(Nc3ccc(Oc4ccccc4)cc3C)c2cc1OC — inhibition (enzyme activity; inhibitor; 1 µM): 2%
CCOc1cc(-c2nncn2C)ccc1Nc1ncc2cc(C)nc(NCC(C)(C)C)c2n1 — inhibition (enzyme activity; inhibitor; FRET; 1 µM): < 15%
Cn1c2c(c3ccc(Cl)c(Cl)c31)C(C#N)C1(CCN(C(=O)OC(C)(C)C)CC1)NC2=O (racemic) — ΔTm (thermal stability; DSF; 10 µM): 0 °C
Cc1ccc(Nc2nccc(N(C)c3ccc4c(C)n(C)nc4c3)n2)cc1S(N)(=O)=O — inhibition (enzyme activity; inhibitor; 10 µM): 3%
CC(=O)Nc1c(C(C)=O)c(=O)n(C)c2nc(-c3ccc(Cl)cc3Cl)c(-c3ccc(Cl)cc3)cc12 — remaining binding (cell-free assay; competition with immobilised ligand; 1 µM): 100%
CC/C(=N\NC(=O)NCc1cccc(O)c1)c1ccc(O)c(C)c1O — inhibition (enzyme activity; inhibitor; 0.1 µM): -2.9%
CS(=O)(=O)NCC[C@H](NC(=O)c1cncc2c1cnn2-c1ccc(F)cc1)c1ccnc(S(C)(=O)=O)c1 — remaining binding (cell-free assay; competition with immobilised ligand; 1 µM): 100%
COc1cc(Cl)c(C(=O)N[C@@H](CN[C@H]2CC[C@@H](N)CC2)Cc2ccc(C#N)cc2)cc1-c1ccc(CN[C@H](C)c2ccc(C)cc2)o1 — remaining activity (enzyme activity; inhibitor; 1 µM): 96%
Cc1cc(-n2nc(Cc3cc(F)cc(C(F)(F)F)c3)nc2C)ccc1C(N)=O — remaining binding (cell-free assay; competition with immobilised ligand; 1 µM): 100%
CNC(=O)c1cc(Oc2ccc(NC(=O)Nc3ccc(Cl)c(C(F)(F)F)c3)cc2)ccn1 — inhibition (enzyme activity; inhibitor; 10 µM): 60%
Cn1c2c(c3ccc(Cl)c(Cl)c31)C(C#N)C(C)(C)NC2=O (centres unmarked) — ΔTm (thermal stability; DSF; 10 µM): 1.5 °C
CNCc1ccccc1-c1csc([C@H](C)Nc2nc(C)nc3cc(OC)c(OC)cc23)c1 — remaining binding (cell-free assay; competition with immobilised ligand; 1 µM): 89%
CCN(CC)CCNC(=O)c1c(C)[nH]c(/C=C2\C(=O)Nc3ccc(F)cc32)c1C — inhibition (enzyme activity; inhibitor; 0.3 µM): -4%
CCCS(=O)(=O)Nc1ccc(F)c(C(=O)c2c[nH]c3ncc(-c4ccc(Cl)cc4)cc23)c1F — inhibition (enzyme activity; inhibitor; 1 µM): < 10%
Cn1c2c(c3ccccc31)C(C#N)C(C)(C)NC2=O (centres unmarked) — ΔTm (thermal stability; DSF; 10 µM): 0.2 °C
CN(C)C(=O)Cn1cc(-c2nc(C3(c4ccc(-c5cnc(N)nc5)cc4)CC3)no2)cn1 — remaining binding (cell-free assay; competition with immobilised ligand; 1 µM): 100%
Nc1ncnc2occ(-c3ccc(NC(=O)Nc4cc(C(F)(F)F)ccc4F)cc3)c12 — remaining signal (cell-free assay; inhibitor; 20 µM): 88%
